This is an account of results in ChEMBL document CHEMBL4014314, “Rational Design of Bisubstrate-Type Analogues as Inhibitors of DNA Methyltransferases in Cancer Cells” (J Med Chem, 2017).

The target in data set [1] is T1, DNA (cytosine-5)-methyltransferase 1 (Homo sapiens, UniProt P26358). In words: Inhibition of full length His-tagged human DNMT1 using SAM/[methyl-3H]SAM assessed as reduction of methylation in biotinylated hemimethylated DNA duplex at 100 uM after 1 hr by scintillation counting method relative to control.
T1 sequence (P26358 whole entry): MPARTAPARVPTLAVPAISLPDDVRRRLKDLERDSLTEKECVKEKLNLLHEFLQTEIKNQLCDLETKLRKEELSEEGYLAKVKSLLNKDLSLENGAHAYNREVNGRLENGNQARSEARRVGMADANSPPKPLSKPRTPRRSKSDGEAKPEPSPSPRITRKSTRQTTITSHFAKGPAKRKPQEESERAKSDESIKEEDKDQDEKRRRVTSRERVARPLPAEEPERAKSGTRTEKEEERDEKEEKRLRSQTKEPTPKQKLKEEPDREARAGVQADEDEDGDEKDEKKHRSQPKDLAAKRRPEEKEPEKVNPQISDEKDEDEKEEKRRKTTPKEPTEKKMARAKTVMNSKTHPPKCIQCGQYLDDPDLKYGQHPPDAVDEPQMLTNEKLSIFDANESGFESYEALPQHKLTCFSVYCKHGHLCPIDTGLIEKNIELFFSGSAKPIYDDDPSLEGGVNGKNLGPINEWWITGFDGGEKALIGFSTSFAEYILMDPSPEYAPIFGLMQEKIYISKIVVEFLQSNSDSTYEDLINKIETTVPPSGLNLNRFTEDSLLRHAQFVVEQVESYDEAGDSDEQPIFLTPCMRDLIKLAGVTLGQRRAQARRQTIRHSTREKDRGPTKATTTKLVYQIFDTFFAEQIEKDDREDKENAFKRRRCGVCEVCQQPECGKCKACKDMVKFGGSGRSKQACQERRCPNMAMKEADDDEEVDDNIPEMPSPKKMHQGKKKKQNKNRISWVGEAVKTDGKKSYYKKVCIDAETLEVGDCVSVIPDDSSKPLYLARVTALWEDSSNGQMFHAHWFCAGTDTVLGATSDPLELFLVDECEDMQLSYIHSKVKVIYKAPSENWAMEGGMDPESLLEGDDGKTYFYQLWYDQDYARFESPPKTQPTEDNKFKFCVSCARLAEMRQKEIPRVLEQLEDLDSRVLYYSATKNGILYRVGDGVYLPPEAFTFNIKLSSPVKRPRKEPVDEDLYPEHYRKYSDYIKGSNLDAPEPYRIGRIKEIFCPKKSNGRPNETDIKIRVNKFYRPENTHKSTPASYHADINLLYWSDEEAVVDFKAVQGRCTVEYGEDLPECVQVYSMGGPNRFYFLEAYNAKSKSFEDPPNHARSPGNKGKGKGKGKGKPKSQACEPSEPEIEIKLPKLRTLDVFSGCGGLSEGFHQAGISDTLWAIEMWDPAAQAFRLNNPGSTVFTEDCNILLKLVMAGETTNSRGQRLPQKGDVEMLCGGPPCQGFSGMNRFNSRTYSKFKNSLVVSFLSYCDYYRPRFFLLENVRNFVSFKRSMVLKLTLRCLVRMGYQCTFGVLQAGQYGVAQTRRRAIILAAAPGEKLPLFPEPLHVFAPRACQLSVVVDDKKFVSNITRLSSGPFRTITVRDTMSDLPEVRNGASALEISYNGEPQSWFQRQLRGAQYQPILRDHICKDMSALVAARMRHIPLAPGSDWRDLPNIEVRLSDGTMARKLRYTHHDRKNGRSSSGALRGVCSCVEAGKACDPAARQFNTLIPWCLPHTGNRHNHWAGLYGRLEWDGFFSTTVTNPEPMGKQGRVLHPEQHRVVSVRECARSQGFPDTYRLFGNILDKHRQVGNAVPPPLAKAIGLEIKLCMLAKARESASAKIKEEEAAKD
In data set [2] the target is T1, DNA (cytosine-5)-methyltransferase 1. In words: Inhibition of full length His-tagged human DNMT1 using SAM/[methyl-3H]SAM assessed as reduction of methylation in biotinylated hemimethylated DNA duplex at 32 uM after 1 hr by scintillation counting method relative to control.
The target of data set [3] is T2, DNA (cytosine-5)-methyltransferase 3A (Homo sapiens, UniProt Q9Y6K1). In words: Inhibition of human DNMT3A catalytic domain using AdoMet assessed as reduction of methylation in 5'-biotin/3' 6-carboxyfluorescein labeled DNA duplex at CpG site at 32 uM after 1 hr by fluorescence assay relative to control.
T2 sequence (Q9Y6K1 whole entry, looked up, the tested form may be a part): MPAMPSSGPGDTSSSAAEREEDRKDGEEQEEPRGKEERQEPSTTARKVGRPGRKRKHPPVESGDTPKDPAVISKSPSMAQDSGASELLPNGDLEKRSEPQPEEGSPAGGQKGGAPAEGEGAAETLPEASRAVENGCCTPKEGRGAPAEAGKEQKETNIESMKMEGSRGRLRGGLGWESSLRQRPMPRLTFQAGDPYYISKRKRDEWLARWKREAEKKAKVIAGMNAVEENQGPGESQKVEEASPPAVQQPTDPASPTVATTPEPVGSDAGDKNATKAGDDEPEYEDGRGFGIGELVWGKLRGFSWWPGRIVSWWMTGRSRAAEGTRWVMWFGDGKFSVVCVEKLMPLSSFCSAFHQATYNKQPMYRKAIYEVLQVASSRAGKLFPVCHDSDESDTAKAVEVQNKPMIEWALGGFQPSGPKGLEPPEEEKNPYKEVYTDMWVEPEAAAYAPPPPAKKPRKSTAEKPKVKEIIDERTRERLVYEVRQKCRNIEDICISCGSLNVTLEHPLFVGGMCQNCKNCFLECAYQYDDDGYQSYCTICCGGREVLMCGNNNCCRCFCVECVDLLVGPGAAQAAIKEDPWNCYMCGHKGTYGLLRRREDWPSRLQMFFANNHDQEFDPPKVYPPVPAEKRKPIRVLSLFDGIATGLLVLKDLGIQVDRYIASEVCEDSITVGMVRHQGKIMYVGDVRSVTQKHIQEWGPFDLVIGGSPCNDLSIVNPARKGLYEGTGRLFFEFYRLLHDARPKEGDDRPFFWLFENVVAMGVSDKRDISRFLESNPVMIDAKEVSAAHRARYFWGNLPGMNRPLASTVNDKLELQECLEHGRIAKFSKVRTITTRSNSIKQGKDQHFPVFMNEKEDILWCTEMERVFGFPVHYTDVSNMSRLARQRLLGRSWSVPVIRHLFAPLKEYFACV
The target of data set [4] is T2, DNA (cytosine-5)-methyltransferase 3A. In words: Inhibition of human DNMT3A catalytic domain using AdoMet assessed as reduction of methylation in 5'-biotin/3' 6-carboxyfluorescein labeled DNA duplex at CpG site after 1 hr by fluorescence assay. Summed up: (§1)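 Human full-length DNMT1 and catalytic DNMT3A tested for methylation of a DNA duplex; the paper gives assay details elsewhere. EC50 from a sigmoid dose-response fit with variable Hill slope; reported as median with SE from at least two independent experiments for DNMT1 and three for DNMT3A; DNMT3A curves run in technical duplicates.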

The target is the same in data set [5]. In words: Inhibition of human DNMT3A catalytic domain using AdoMet assessed as reduction of methylation in 5'-biotin/3' 6-carboxyfluorescein labeled DNA duplex at CpG site at 10 uM after 1 hr by fluorescence assay relative to control.
The species entered for data set [6] is Homo sapiens. In words: Inhibition of DNMT in human KG1 cells assessed as luciferase gene driven CMV promoter demethylation by measuring luciferase reactivation at 1 uM after 24 hrs by luciferase reporter gene assay. The data set is classed as cell-based. Summed up: (§2)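 Leukemia KG-1 cells carrying a stable luciferase gene under a partially methylated CMV promoter, treated in 96-well plates for 24 h. Luciferase signal read by luminescence (Britelite); reactivation fold expressed as ratio to non-treated cells. Mean of three experiments with standard error.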
(In a reporter assay the amount or activity of a reporter protein is the signal.)

Data set [7] is filed under the species Homo sapiens. In words: Inhibition of DNMT in human KG1 cells assessed as luciferase gene driven CMV promoter demethylation by measuring luciferase reactivation at 5 uM after 24 hrs by luciferase reporter gene assay. The data set is classed as cell-based. Summed up:
as §2

In data set [8] the target is T1, DNA (cytosine-5)-methyltransferase 1. In words: Inhibition of full length His-tagged human DNMT1 using SAM/[methyl-3H]SAM assessed as reduction of methylation in biotinylated hemimethylated DNA duplex after 1 hr by scintillation counting method. Summed up:
as §1

The species named for data set [9] is Homo sapiens. In words: Inhibition of DNMT in human KG1 cells assessed as luciferase gene driven CMV promoter demethylation by measuring fold increase in luciferase reactivation at 5 uM after 24 hrs by luciferase reporter gene assay relative to control. Format: cell-based. Summed up:
as §2

For data set [10], the species on record is Homo sapiens. In words: Inhibition of DNMT in human KG1 cells assessed as luciferase gene driven CMV promoter demethylation by measuring luciferase reactivation at 0.1 uM after 24 hrs by luciferase reporter gene assay. The data set is classed as cell-based. The method, boiled down:
as §2

Data set [11] is filed under the species Homo sapiens. In words: Inhibition of DNMT in human HCT116 cells assessed as demethylation of CDKN2A promoter at 100 nM after 3 days by COBRA analysis relative to control. Format: cell-based. The method, boiled down:
(§3)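 HCT116 colon cancer cells in MEM with HEPES, L-glutamine and 10% FCS, 37 °C, 5% CO2; seeded 1 × 10^5/mL, treated for 3 or 7 days at 100 nM. Bisulfite-converted DNA amplified at the CDKN2A promoter, then digested with BsiEI at 60 °C for 90 min (COBRA); bands quantified on 2% agarose gel. Methylation given as ratio to untreated cells; at least two independent experiments, standard errors.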

The species entered for data set [12] is Homo sapiens. In words: Inhibition of DNMT in human KG1 cells assessed as luciferase gene driven CMV promoter demethylation by measuring fold increase in luciferase reactivation at 1 uM after 24 hrs by luciferase reporter gene assay relative to control. Format: cell-based. Summed up: as §2
For data set [13], the species on record is Homo sapiens. In words: Inhibition of DNMT in human HCT116 cells assessed as induction of CDKN2A mRNA expression at 100 nM after 3 days by RT qPCR method. The data set is classed as cell-based. Summed up:
(§4)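 HCT116 cells seeded 1 × 10^5/mL and exposed to 100 nM for 3 or 7 days. CDKN2A mRNA quantified by RT-qPCR with SYBR chemistry: 95 °C 30 s, then 40 cycles of 95 °C 5 s and 60 °C 30 s, followed by a melt curve. Expressed as fold change relative to untreated cells; at least two independent experiments, standard errors.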
On the technique in general: Quantitative PCR measures a nucleic acid by following its amplification.

The species named for data set [14] is Homo sapiens. In words: Inhibition of DNMT in human KG1 cells assessed as CpG site demethylation at CMV promoter at 5 uM after 24 hrs by NOMe-Seq method relative to control. Format: cell-based. Summed up: (§5)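 CMV-luc KG-1 acute myeloid leukemia cells in RPMI-1640 with 10% FCS, seeded 2 × 10^5/mL and treated for 24 h at 1 or 5 μM. NOMe-Seq: bisulfite conversion, CMV promoter PCR (40 cycles), cloning and sequencing. CpG methylation and GpC accessibility expressed as ratio of percentage methylated cytosines in treated versus untreated sample.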

For data set [15], the species on record is Homo sapiens. In words: Inhibition of DNMT in human HCT116 cells assessed as demethylation of CDKN2A promoter at 100 nM after 7 days by COBRA analysis relative to control. The data set is classed as cell-based. Summed up:
as §3

The test system of the next data set is KG-1. In words: Toxicity in human KG1 cells assessed as effect on cell viability at 5 uM after 24 hrs by ATPLite assay. The data set is classed as cell-based. The settings on record: kg-1, 24 h. Background: ATP-based viability assays read luminescence as a measure of living cells.
Data set [16] is filed under the species Homo sapiens. In words: Inhibition of DNMT in human KG1 cells assessed as increase in DNA accessibility by opening the chromatin at 5 uM after 24 hrs by NOMe-Seq method relative to control. The data set is classed as cell-based. The arrangement: scale not given: the % may be the effect or the level left. The method, boiled down:
as §5

Data set [17] is filed under the species Homo sapiens. In words: Inhibition of DNMT in human HCT116 cells assessed as induction of CDKN2A mRNA expression at 100 nM after 7 days by RT qPCR method relative to control. Format: cell-based. The method, boiled down: as §4
Data set [18] is filed under the species Homo sapiens. In words: Inhibition of DNMT in human KG1 cells assessed as nucleosome occupancy at CMV promoter by measuring increase in luciferase signal at 5 uM after 24 hrs by NOMe-Seq method relative to control. Format: cell-based.

Active and inactive are the calls of the source. No cut-off for these calls is given here.

In general, inhibition refers to how much of the control response was suppressed. As a reminder, the EC50 is the concentration at which the effect is half-maximal. For the compound `Clc1cccc(CCNc2ncnc3cc(OCC4CCN(CCNc5ccnc6ccccc56)CC4)ccc23)c1`, the inhibition in data set [1] amounted to 97%; in [2], 0%; in [3], 98%; in [5], 84%. Also, the 50% effective concentration (EC50) in data set [4] came to 1 µM.

For `c1ccc(CCCNc2ncnc3cc(OCC4CCN(CCNc5cccc6ccccc56)CC4)ccc23)cc1`, the inhibition in data set [1], in data set [2], in [3] and in data set [5] was 0% in each case. Also, the inhibition result in the data set listed under Homo sapiens [6] and in the data set listed under Homo sapiens [7] was “inactive” in each case.

Turning to `COc1cc2nccc(NCCN3CCC(COc4ccc5c(NCCCc6ccccc6)ncnc5c4)CC3)c2cc1OC`, the inhibition in [1] was determined as 81%; in data set [2] it was 57%; in [3] it was 95%; in [5], 95%. For the same compound, the EC50 was 1.4 µM in [4] and 30 µM in data set [8].

As for `c1ccc2c(CCCNc3ncnc4cc(OCC5CCN(CCNc6ccnc7ccccc67)CC5)ccc34)cccc2c1`, the inhibition was determined as 100% in data set [1], 100% in data set [2], 60% in [3] and 96% in [5]. Further, the EC50 in data set [4] is 1.9 µM; in [8], 16 µM.

Consider `c1ccc(CCNc2ncnc3cc(OCC4CCN(CCNc5ccnc6ccccc56)CC4)ccc23)cc1`, for which the inhibition is 98% in data set [1], 38% in data set [2], 99% in data set [3] and 80% in data set [5]. For the same compound, the figures for the concentration for a half-maximal effect (EC50) in data set [4] and in [8] were 4.9 µM and 32 µM, respectively.

As to `Clc1ccc(CCNc2ncnc3cc(OCC4CCN(CCNc5ccnc6ccccc56)CC4)ccc23)cc1`, the inhibition in [1] was 97%; in data set [2], 75%; in data set [3], 100%; in data set [5] it was 88%. The concentration for a half-maximal effect (EC50) in data set [4] was determined as 1.2 µM; in data set [8] it was 26 µM.

For `c1ccc(-c2ccc(CNc3ncnc4cc(OCC5CCN(CCNc6ccnc7ccccc67)CC5)ccc34)cc2)cc1`, the fold change (FC) stood at 4 in the data set listed under Homo sapiens [9], 4 in the data set filed under Homo sapiens [12], 13 in the data set listed under Homo sapiens [17] and 4.2 in the data set filed under Homo sapiens [18]. The inhibition in data set [1] came out at 69%; in the data set listed under Homo sapiens [11] it was 20%; in [2], 24%; in data set [3] it was 83%; in the data set filed under Homo sapiens [14], 52%; in the data set listed under Homo sapiens [15] it was 71%. The inhibition in data set [5] came out at 86%. In addition, the inhibition result in the data set filed under Homo sapiens [10] is “Active”. The 50% effective concentration (EC50) stood at 1.1 µM in data set [4] and 100 µM in [8]. Further, in the data set listed under Homo sapiens [13], the result was inactive. In addition, the results for the Activity result in the data set on KG-1 and in the data set filed under Homo sapiens [16] were “Non-Toxic” and 87%, respectively.

`c1ccc(NCCNc2ncnc3cc(OCC4CCN(CCNc5ccnc6ccccc56)CC4)ccc23)cc1`: the inhibition in data set [1] came to 93%; in [2], 61%; in [3] it was 95%; in [5], 76%. For the same compound, the concentration for a half-maximal effect (EC50) in [4] came to 6.8 µM; in data set [8] it was 73 µM.

`COc1ccc(CCNc2ncnc3cc(OCC4CCN(CCNc5ccnc6ccccc56)CC4)ccc23)cc1`: the inhibition in [1] was determined as 100%; in data set [2] it was 82%; in data set [3] it was 100%; in [5], 82%. Moreover, the results for the concentration giving a half-maximal response (EC50) in data set [4] and in [8] were 3.4 µM and 27 µM, respectively.

As for `O=c1c2ccc(OCC3CCN(CCNc4ccnc5ccccc45)CC3)cc2ncn1CCCc1ccccc1`, the inhibition worked out at 90% in [1], 0% in data set [2], 99% in [3] and 65% in data set [5].

As for `Cc1cc(NCCN2CCC(COc3ccc4c(NCCCc5ccccc5)ncnc4c3)CC2)c2ccccc2n1`, the inhibition is 100% in data set [1], 83% in [2], 100% in data set [3] and 89% in data set [5]. Further, the half-maximal effective concentration (EC50) in data set [4] came to 2.1 µM; in [8], 24 µM.

`Nc1ccc(NCCN2CCC(COc3ccc4c(NCCCc5ccccc5)ncnc4c3)CC2)cc1`: the inhibition came out at 0% in data set [1], 0% in data set [2], 65% in data set [3] and 37% in [5].

As to `O=[N+]([O-])c1ccc(CCNc2ncnc3cc(OCC4CCN(CCNc5ccnc6ccccc56)CC4)ccc23)cc1`, the inhibition in data set [1] worked out at 72%; in [2], 0%; in data set [3], 74%; in data set [5], 54%.

Take `c1ccc(CN2CCC(Nc3ncnc4cc(OCC5CCN(CCNc6ccnc7ccccc67)CC5)ccc34)CC2)cc1`: the inhibition worked out at 81% in data set [1], 65% in data set [2], 93% in data set [3] and 72% in data set [5].

On to `CC(C)c1ccc(CCNc2ncnc3cc(OCC4CCN(CCNc5ccnc6ccccc56)CC4)ccc23)cc1`, for which the inhibition in data set [1] amounted to 8%; in data set [2], 0%; in data set [3], 83%; in [5], 53%.

With `COCn1ccc(NCCN2CCC(COc3ccc4c(NCCCc5ccccc5)ncnc4c3)CC2)nc1=O`, the inhibition came out at 11% in data set [1], 0% in data set [2], 44% in data set [3] and 10% in data set [5].

`Clc1ccccc1CCNc1ncnc2cc(OCC3CCN(CCNc4ccnc5ccccc45)CC3)ccc12`: the inhibition came out at 97% in data set [1], 42% in [2], 100% in data set [3] and 10% in [5].
